In the library only some 4.7% were active in any assay of this set; here they are far more common.
MC4R antag cAMP: antagonists of human melanocortin 4 receptor (MC4R); 360,000 tested, 0.48% active; inhibition, % at 6.5 µM; P32245; MC4R-expressing cells, MTII-stimulated cAMP, LANCE TR-FRET;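 active means inhibition above its plate's cutoff, the mean of tested wells on that plate plus 3 SD, cut at about 29% in these data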
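Material – human MC4R-expressing U2OS cells · Repeats – no replicates · Detection – TR-FRET with Eu-cAMP and labeled anti-cAMP, 671 nm · Times – compound 30 min, challenge 1 h, detection 1 h · Compound – single nominal compound dose of 6.5 µM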
FXN GAA850 act: increases GAA850 frataxin promoter reporter activity. 360,000 tested, 0.56% active. AID 540364. activation, % at 6 µM. HEK293 lucGAA850 FXN promoter luciferase reporter, 24 h; percent of 10 µM SAHA response;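 active means activation above the average of all compounds screened plus 3 SD, cutoff fixed separately per campaign, cut at about 7.5% in these data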
AHR act: activates the human aryl hydrocarbon receptor; P35869; AHR-responsive luciferase reporter cells, luminescence; activation, % at 5 µM; 320,000 tested, 2.5% active; AID 2796; in the data active means activation above about 47%
Target sequence (P35869 whole entry, looked up): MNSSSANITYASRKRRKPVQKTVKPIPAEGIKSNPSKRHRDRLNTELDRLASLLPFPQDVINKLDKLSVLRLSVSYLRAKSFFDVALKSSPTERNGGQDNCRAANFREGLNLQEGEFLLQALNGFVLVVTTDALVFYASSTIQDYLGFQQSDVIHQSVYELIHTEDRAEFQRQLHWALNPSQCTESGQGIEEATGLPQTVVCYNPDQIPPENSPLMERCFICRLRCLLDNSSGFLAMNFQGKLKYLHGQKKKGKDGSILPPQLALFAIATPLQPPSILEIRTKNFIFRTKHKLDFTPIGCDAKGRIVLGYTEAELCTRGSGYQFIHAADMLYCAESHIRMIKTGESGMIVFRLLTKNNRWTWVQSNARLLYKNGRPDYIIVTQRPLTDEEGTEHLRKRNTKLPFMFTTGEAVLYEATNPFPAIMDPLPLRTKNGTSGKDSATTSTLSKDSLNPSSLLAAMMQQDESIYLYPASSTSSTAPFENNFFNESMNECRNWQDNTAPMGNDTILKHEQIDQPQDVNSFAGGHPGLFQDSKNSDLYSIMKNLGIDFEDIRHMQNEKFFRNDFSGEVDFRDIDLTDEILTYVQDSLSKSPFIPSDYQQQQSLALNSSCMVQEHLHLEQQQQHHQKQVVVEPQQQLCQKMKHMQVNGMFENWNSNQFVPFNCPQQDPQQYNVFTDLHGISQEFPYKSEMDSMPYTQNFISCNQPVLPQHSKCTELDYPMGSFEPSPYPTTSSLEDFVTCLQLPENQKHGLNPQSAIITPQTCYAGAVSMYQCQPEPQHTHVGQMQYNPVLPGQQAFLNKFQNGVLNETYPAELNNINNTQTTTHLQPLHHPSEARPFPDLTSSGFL
MC4R ag barr: agonists of human melanocortin 4 receptor (MC4R) beta-arrestin | P32245 | U2OS MC4R beta-arrestin complementation, luminescence; percent of melanotan II response, DMSO zero | activation, % at 8.9 µM | 360,000 tested, 0.98% active;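 active means activation above a per-plate cutoff, the mean activation of sample wells on that plate plus 3 SD, cut at about 8% in these data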
HTR2A ag: activates the mouse 5-HT2A serotonin receptor; CHO-K1 mHTR2A beta-arrestin complementation, luminescence; percent of 30 µM serotonin response; activation, % at 7.6 µM; 360,000 tested, 0.66% active; AID 624169;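 active means activation above a run cutoff, the mean activation of all tested compounds plus 3 SD, cut at about 14% in these data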
Numbers stand for hits; . = inactive; / = not tested or not shown.

SMILES | MC4R antag cAMP | FXN GAA850 act | AHR act | MC4R ag barr | HTR2A ag
CC(Sc1nc(-c2ccccc2)c(-c2ccccc2)[nH]1)C(=O)NCC1CCCO1 (centres undefined) | . | . | / | . | .
CCCCN(C(=O)NC(=O)Nc1ccccc1OC)S(C)(=O)=O | . | . | 58 | . | .
CCOc1ccc(-c2nnc(-c3ccncc3)o2)cc1 | . | . | 60.9 | . | .
Brc1cccc(-c2nc3c4ccccc4ccn3c2Cc2ccsc2)c1 | / | / | / | / | .
O=C(CCl)N(CCCNC(=O)C(F)(F)F)c1ccc([N+](=O)[O-])cc1 | . | . | . | 13 | .
C[C@@H]1CCCCO[C@@H](CN(C)S(C)(=O)=O)[C@@H](C)CN([C@H](C)CO)C(=O)c2cc(N(C)C)ccc2O1 | . | . | / | . | .
O=C(COC(=O)c1ccc2c(c1)OCO2)Nc1ccccc1OC(F)F | . | . | . | . | .
CN(Cc1ccc(F)cc1)C(=O)CCc1nnc(-c2ccccc2)o1 | . | . | . | . | .
CCOC(=O)C1CCCN(C(=O)c2ccc(OC)c([N+](=O)[O-])c2)C1 (centres undefined) | . | . | . | . | .
Cc1cc(Cl)c2oc(C(=O)N3CCOCC3)c(C)c2c1 | . | . | / | . | .
O=C(NCc1ccccn1)c1cc(-c2ccc(-c3ccccc3)cc2)nc2ccccc12 | . | . | 66 | . | .
CN(CC(=O)NCc1ccc(F)cc1)CC(=O)Nc1ccc(Cl)c(C(F)(F)F)c1 | . | . | . | 9.0 | .
Cn1c(CN2CCCCC2)nc2cc([N+](=O)[O-])ccc21 | . | . | 67.0 | . | .
C/C(=N/Nc1nc(-c2ccccc2F)nc2ccccc12)c1ccccc1O | . | . | . | . | .
Nc1c(Cl)cnc(C(Cl)(Cl)Cl)c1Cl | . | . | 67 | . | .
CCCCNCCS(=O)(=O)NCc1ccc(OC)cc1 | . | . | / | . | .
Cc1noc(C)c1COc1ccccc1C(=O)N1CCN(S(=O)(=O)c2ccc(C(C)C)cc2)CC1 | . | . | / | . | .
Cc1ccc(O)c(NC(=O)c2ccc3c(c2)C(=O)N(CC(C)C)C3=O)c1 | . | . | 73 | . | .
CC(=O)c1ccc(N2CCN(S(=O)(=O)c3cc4[nH]c(=O)c(=O)[nH]c4cc3C)CC2)cc1 | . | . | 47 | . | .
CNc1nc(-c2c[nH]c3ccccc23)cs1 | . | . | . | . | .
COC(=O)N/N=C/c1cc(Cl)cc(Cl)c1OCc1ccc(F)cc1 | . | . | 55 | . | .
COc1ccc(-c2cnnn2-c2ccc(NC(=O)/C=C/c3ccc(OC)c(OC)c3)cc2)cc1 | . | . | . | . | .
CCCCOC(=O)Nc1nc2ccc(OC)cc2s1 | . | . | . | . | .
CC(C)c1ccc(/C=C2\SC(=O)N(CC(=O)NC3C=CS(=O)(=O)C3)C2=O)cc1 (centres undefined) | . | . | . | . | .
CCC1=C(OC(=O)N(CC)CC)N2C(=O)OC(=NCC3CC3)[C@]2(C)[C@H]2C1=CC[C@H]1C(=O)N(C)C(=O)[C@H]12 | . | . | . | . | .
SMILES | MC4R antag cAMP | FXN GAA850 act | AHR act | MC4R ag barr | HTR2A ag
Cc1ccccc1C(=O)NC(=S)Nc1ccccc1N1CCCC1 | . | . | 50.1 | . | .
COc1cccc(-n2c(SCC(N)=O)nc3c([nH]c4ccccc43)c2=O)c1 | . | . | 75 | . | .
O=C(Cc1nnc(NC(=O)c2ccccc2)s1)N/N=C\c1ccc(O)c(O)c1 | . | . | 56 | . | .
O=C(COC(=O)Cn1cnc2ccccc21)Nc1cc(S(=O)(=O)N2CCOCC2)ccc1Cl | . | . | . | . | .
O=C(CSc1nc2ccccc2s1)NNC(=S)Nc1ccc(Br)cc1 | . | . | 53 | . | .
C#CCOCCOCCOCCNc1nc(N2CCN(C(=O)CCCCCCCCCCNC(=O)[C@@H](CCSC)n3cc(CCO)nn3)CC2)nc(N2CCN(C(=O)CCCCCCCCCCNC(=O)[C@H]([C@@H](C)CC)n3cc(CCCCN=C(N)N)nn3)CC2)n1 | 40.8 | . | . | . | .
C#CCOCCOCCOCCNc1nc(N2CCN(C(=O)CCCCCCCCCCNC(=O)[C@H](CCCCN)n3cc(C)nn3)CC2)nc(N2CCN(C(=O)CCCCCCCCCCNC(=O)[C@@H]([C@H](C)CC)n3cc(CCCCCN)nn3)CC2)n1 | 52.4 | . | . | . | .
CCOC(=O)c1ccc(NC(=O)Nc2cccc(C)n2)cc1 | . | . | . | . | .
Cc1ccc(SCCC(=O)Nc2ccccc2C(=O)NC2CCCCC2)cc1 | . | . | . | 9.4 | .
O=C(CSc1ccc(Cl)cc1)Nc1ccc(-c2nc3ccccc3[nH]2)cc1 | . | . | . | 10 | .
COC(=O)c1[nH]c2cc(OC)c(OC)cc2c1NC(=O)Oc1ccccc1 | . | . | . | . | .
Cc1nnc(SCCC(=O)Nc2nc(-c3ccccc3)ns2)s1 | . | . | 67 | . | .
OC(c1cccnc1)c1nc(-c2cccc(F)c2)cs1 (centres undefined) | . | . | / | . | .
OC[C@@H]1CN(Cc2ccc(-c3ccccc3)cc2)C[C@H](n2cnc3c(NCc4ccco4)ncnc32)O1 | . | . | / | . | 18
CC(C)(C)c1nc(CN2CCOCC2)cc(CN2CCOCC2)c1O | . | . | . | . | .
Cc1cc(Nc2ncc(Cl)cc2Cl)n[nH]1 | . | . | 54.4 | . | .
CC(NC(=O)C1CC(=O)N(c2ccc3c(c2)OCCO3)C1)c1ccccc1 (centres undefined) | . | . | / | . | .
CC(=O)N1C(=O)C(=C2C=C(C)OC(C)=C2)c2ccccc21 | . | . | 55.0 | . | .
COc1ccc(C(=O)N=c2sc3c(C)ccc(OC)c3n2C)cc1 | . | . | 56 | . | .
Cc1cc(C(C)(C)C)ccc1OCCn1ccnc1 | . | . | 50 | . | .
N=c1n(CC(=O)c2ccc([N+](=O)[O-])cc2)c2ccccc2n1Cc1ccccc1 | . | . | . | . | .
COc1cnn(-c2ccc(F)cc2)c(=O)c1Br | . | . | . | . | .
CN(C)c1nc(-c2ccccn2)nnc1-c1ccccc1 | . | . | 84.8 | . | .
Cc1cc(C)cc(OC(=O)CS(=O)c2ccc(C(F)(F)F)cc2[N+](=O)[O-])c1 (centres undefined) | . | . | . | . | .
Cc1cc(/C=C(\C#N)C(=O)NCc2ccco2)c(C)n1-c1cccnc1 | . | . | 70 | . | .
COc1cc(C(=O)Nc2ccc(C)cc2)c2ccccc2n1 | . | . | . | . | .
Cc1cc(C)c(C)c(OCCCn2ccnc2)c1 | . | . | 58 | . | .
CC(C)N(C(=O)COC(=O)c1ccccc1C(=O)c1ccc(Cl)c([N+](=O)[O-])c1)C(C)C | . | . | . | . | .

Compound activity (PubChem)
